Assay results reported in the EternaBench riboswitch data.

Test system: MS2 coat protein
Assay: apparent Kd, MS2 coat protein; higher = weaker binding; RNA-MaP array; FMN 200 µM where present
Outline: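 Designs were transcribed by stalled E. coli RNA polymerase on Illumina sequencing-chip clusters. They were titrated with SNAP-549-labelled MS2 coat protein from 0.7 or 1.5 nM, doubling to 3 µM, in 100 mM Tris-HCl pH 7.5, 80 mM KCl, 4 mM MgCl2, BSA, DTT, yeast tRNA and Tween-20, without and then with constant ligand. The apparent Kd is the median of filtered per-cluster fits after normalisation of green signal to red-channel RNA signal and control-cluster median Fmax.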

[1] = designed as: OFF switch for flavin mononucleotide, no ligand
[2] = ligand present: flavin mononucleotide, designed as: OFF switch for flavin mononucleotide
[3] = designed as: ON switch for flavin mononucleotide, no ligand
[4] = ligand present: flavin mononucleotide, designed as: ON switch for flavin mononucleotide

| Sequence | apparent Kd [1] [nM] | apparent Kd [2] [nM] | apparent Kd [3] [nM] | apparent Kd [4] [nM] |
| --- | --- | --- | --- | --- |
| AAGUCGGUAGAUAAUAAUGAUUACAUGAGGAUCACCCAUGUAUAGGAUAUCGUCAGGAAUACUGACGAGAAGGAUACAUCCGAC | 17.6 | 30 |  |  |
| UUAUUAGCAGGAUAUAUCCGGGAUCACAUGAGGAUCACCCAUGUGACCGCUUGAGAUCCUAUAGAAGGGCUUUAUU | 30.6 | 56.3 |  |  |
| UUUUACUGAGGAUAUACAUUUUUUUAUUUAUUUAUAAUAUUACAUGAGGAUCACCCAUGUAGAAGGCAGAUUUU | 27.4 | 24.4 |  |  |
| UGAGCUUCAGGAUAUAUAUGGCGACCGUGAGGUCGAAGGUUACAUGAGGAUCACCCAUGUAGAAGGGAAGUUCU | 34.5 | 187 |  |  |
| AAACAGCGAGAUAAUAAUGAUUACAUGAGGAUCACCCAUGUAUAGGAUAUCGUCAGGAAUACUGACGAGAAGGAUACAACGCUG | 16 | 26.5 |  |  |
| UGGCUACAUGAGGAUCACCCAUGUCAGGAUAUGCCGUCGGAUUGCCUUCGUCGUUCGGGUAGAAGGGACUGCGG | 24.6 | 24.1 |  |  |
| CUAUUUUGUGCCUCAUUUACAUGAGGAUCACCCAUGUUAACUUAGGAUAUAUUUAUAUUGUUAGAGUAGAAGGAAGUACAUUUU | 162 | 133 |  |  |
| UACAACUUCGUAGGAUAUGUAUAUAAUUUCUACAUGAGGAUCACCCAUGUUAGCAUUUUUUAUUGACAGAAGGACGUAAUCUAA |  |  | 7.55 | 5.89 |
| GGUGCACGCACAGGAUAUCCGGCGGAGCUCGUCGGAGAAGGGUGACAUGAGGAUCACCCAUGUACGUGCAACUCGGUUUGAGAG |  |  | 22.4 | 48.9 |
| AACAUGAGGAUCACCCAUGUCCCACCAGAAGGCUGGCGGUCGUGAGAAAGGCCACGACAAAUAACAGAGGAUAUGGUGAAUGCA |  |  | 101 | 19.1 |
| CCAAGUUCGUAGGAUAUAGAUGCCUUAGGGCAAUUAGAAGGAUGGACAUGAGGAUCACCCAUGUCGGAUUCUGU |  | 18 |  |  |
| AGCGGCGCGGGCCACCGCAGAACCAGAAGGACAUGAGGAUCACCCAUGUAACAAAACAGGGCGGUGUAGGAUAUGGCAGGCUCG | 35.9 | 83.2 |  |  |
| AUGGAUAUCACAGGAUAUGCCAGGGAUACCCUGGCAGAAGGGUGAUCCAUCCUAUGUAAAUACAUGAGGAUCACCCAUGUGUCC |  |  | 51.7 | 43.6 |
| UAUAUAUAGUAAGGAUAUGUAUUAAUUUUAUCAACAGAAGGUACUGACAUGAGGAUCACCCAUGUUUUAGUGUGGGCAUGUAGA | 84 | 109 |  |  |
| UUAGAAUUGUUAGGAUAUUAAUUAUUUUUUAGUAUGAUCUACAUGAGGAUCACCCAUGUUAAAUAUAAGAAGGAACGUUUUAUU | 51.8 | 52 |  |  |
| AACUAUGAAUUGAUAGUGUCUGACAGAAGGCAAUAGGUUGUGACCGACAUGAGGAUCACCCAUGUUGAGGAUAUGUCUAGCUAC | 53.2 | 366 |  |  |
| CCUUUAAAGAUCCAAAAUUUCAACAUGAGGAUCACCCAUGUGCAGGAUAUCGUGCCAGUGAUGUACGAGAAGGGCAGACUCUGC | 119 | 149 |  |  |
| GGUGUGGCAUGAGGAUAUGGUCAGCUUUGCUGACCAGAAGGCAUGUCAAUAGACAUGAGGAUCACCCAUGUAGUUAACACACCA |  |  | 557 | 42.4 |
| GGCUGGUGACAGCAUCCAUCAAAACAUGAGGAUCACCCAUGUAGAAGGCUGUACGGUUACCGUACAGAGGAUAUACAAUGAUGC | 13.7 | 28.5 |  |  |
| CGGUGACGUGUAGGAUAUGGCGCUGGGUUUUGCCCAGAAGGACAUGAGGAUCACCCAUGUGGUAGAGGGCUGGCGGCCGCCCGU | 17.1 | 21.6 |  |  |
